Data set [1] deals with Heme. Put plainly: Displacement of [3H]astemizole from free heme crystal at 15 uM after 16 hrs by scintillation counting. The essentials: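 [3H]-astemizole (27 Ci/mmol) was incubated in triplicate with a 5 nmol heme crystal seed and 50 µM heme in 0.1 M ammonium acetate, pH 4.8, for 16 h at 37°C. Crystal was pelleted, sonicated, and spun through 1.7 M sucrose at 200,000 × g. The pellet was decrystallized in 50 mM NaOH/2% SDS and counted by scintillation.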

The test system of data set [2] is Heme. Put plainly: Inhibition of heme crystallization after 16 hrs. The essentials: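 Heme crystal extension was seeded with 2.5 nmol heme crystal and run with 50 µM heme in 0.1 M ammonium acetate, pH 4.8, at 37°C for 16 h. Crystal extension was quantified by the differential solubility of free versus crystalline heme in 0.15 M sodium bicarbonate. IC50 came from a four-parameter logistic fit and is given as mean ± s.e.m. of triplicate experiments.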

Data set [3] concerns Plasmodium falciparum. Put plainly: Antiplasmodial activity against Plasmodium falciparum infected in erythrocytes assessed as stabilization of free heme at 0.05 uCi after 16 hrs by scintillation counting. The data set is classed as functional, organism-based. To be noted: tested as the 3H-labelled form.
The subject of data set [4] is Heme. Put plainly: Inhibition of heme crystallization at 7.5 uM after 24 hrs at pH 5.2 - 5.6.
Data set [5] relates to Plasmodium vinckei. As to the kind of experiment: Antimalarial activity against chloroquine-sensitive Plasmodium vinckei infected in mice (Mus musculus) assessed as reduction in parasitemia at 30 mg/m'2, intraperitoneally […]. The data set is classed as functional.
The subject of data set [6] is Plasmodium vinckei. As to the kind of experiment: Antimalarial activity against chloroquine-sensitive Plasmodium vinckei infected in mice (Mus musculus) assessed as complete cure from parasite infection at 300 mg/m'2, perorally qd for 4 days administered 2 hrs post infection measured on day 4. The format is functional. The procedure, abridged:
(§1)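 Male C57/BL6 mice (5-6 weeks, 25 ± 2 g) were infected with the P. vinckei Rhodain strain and assessed by the 4-d parasite suppression test. Astemizole tartrate or acetate, or an equal volume of vehicle, was given intraperitoneally or per os. Parasitemia is reported as mean ± s.e.m. Cure meant survival to 30 days post infection with parasitemia cleared and no recrudescence over the next 30 days. Two-tailed Student's t-test was used.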

For data set [7], the system named is Plasmodium yoelii. As to the kind of experiment: Antimalarial activity against chloroquine-sensitive Plasmodium yoelii 17X infected in mice (Mus musculus) assessed as complete cure from parasite infection at 15 mg/m'2, intraperitoneal daily for 4 days administered 2 hrs post infection measured on day 5. The data set is classed as functional, organism-based. The essentials:
(§2)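 P. yoelii 17X lethal strain was used in male C57/BL6 mice (5-6 weeks, 25 ± 2 g), assessed by the 4-d suppression test. Drug or an equal volume of vehicle was given intraperitoneally or per os. Parasitemia is reported as mean ± s.e.m. Cure meant survival to day 30 with cleared parasitemia and no recrudescence over a further 30 days. Two-tailed t-test was used.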

The subject of data set [8] is Plasmodium yoelii. Put plainly: Antimalarial activity against chloroquine-sensitive Plasmodium yoelii 17X infected in mice (Mus musculus) assessed as complete cure from parasite infection at 300 mg/m'2, perorally daily for 4 days administered 2 hrs post infection measured on day 4. The format is functional, organism-based. The essentials: as §2
Data set [9] deals with Plasmodium falciparum. Put plainly: Antimalarial activity against Plasmodium falciparum 3D7 assessed as inhibition of parasite growth after 48 to 96 hrs by [3H]hypoxanthine incorporation assay. The format is functional, organism-based. The essentials:
(§3)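 Synchronized ring-stage parasites in RPMI 1640 with 10% human serum, 0.2% parasitemia and 2-4% hematocrit, were exposed to drug for 48 or 96 h with [3H]-hypoxanthine. Growth was read as radioactive incorporation. IC50 came from a four-parameter logistic fit and is given as mean ± s.e.m. of triplicate experiments.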

The test system of data set [10] is Plasmodium vinckei. Put plainly: Antimalarial activity against chloroquine-sensitive Plasmodium vinckei infected in mice (Mus musculus) assessed as complete cure from parasite infection at 30 mg/m'2, intraperitoneally qd for 4 days administered 2 hrs post infection measured on day 5. The format is functional. The procedure, abridged:
as §1

For data set [11], the system named is Plasmodium yoelii. Put plainly: Antimalarial activity against chloroquine-sensitive Plasmodium yoelii 17X infected in mice (Mus musculus) assessed as reduction in parasitaemia at 15 mg/m'2, […] administered 2 hrs post infection […]. The format is functional.
The subject of data set [12] is Plasmodium falciparum. As to the kind of experiment: Antimalarial activity against Plasmodium falciparum Dd2 assessed as inhibition of parasite growth after 48 to 96 hrs by [3H]hypoxanthine incorporation assay. The data set is classed as functional, organism-based. The essentials: as §3
Data set [13] deals with Plasmodium falciparum. As to the kind of experiment: Antimalarial activity against Plasmodium falciparum ItG assessed as inhibition of parasite growth after 48 to 96 hrs by [3H]hypoxanthine incorporation assay. The data set is classed as functional, organism-based. The procedure, abridged: as §3
Data set [14] relates to Plasmodium vinckei. Put plainly: Antimalarial activity against chloroquine-sensitive Plasmodium vinckei infected in mice (Mus musculus) assessed as complete cure from parasite infection at 15 mg/m'2, intraperitoneally qd for 4 days administered 2 hrs post infection measured on day 5. The format is functional. The procedure, abridged: as §1
The nature of data set [15]: Oral bioavailability in human. The data set is classed as ADME, organism-based. Conditions: in vivo, read-out: Activity.
Data set [16] has as its system Plasmodium vinckei. Put plainly: Antimalarial activity against chloroquine-sensitive Plasmodium vinckei infected in mice (Mus musculus) assessed as reduction in parasitemia at 15 mg/m'2, intraperitoneally […]. The data set is classed as functional.
The test system of a further data set is Plasma. Put plainly: Metabolic stability in human plasma assessed as desmethylastemizole half life. The data set is classed as ADME, cell-free.
The nature of data set [17]: Drug level in chloroquine-sensitive Plasmodium falciparum 3D7 culture at 1.5 uCi after 20 hrs. The data set is classed as ADME. Conditions: plasmodium falciparum 3d7, 20 h.
Data set [18] can be described thus: Drug level in Plasmodium falciparum 3D7 infected erythrocyte lysate at 1.5 uCi after 20 hrs. The format is ADME, cell-based.
The nature of data set [19]: Drug level in chloroquine-sensitive Plasmodium falciparum 3D7 lysate at 1.5 uCi after 20 hrs. The format is ADME. To be noted: plasmodium falciparum 3d7, 20 h.
Data set [20] can be described thus: Drug level in hemozoin of Plasmodium falciparum Dd2 at 1.5 uCi after 20 hrs. The format is ADME. Conditions: plasmodium falciparum dd2, 20 h. The essentials:
(§4)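 Duplicate 12 mL ring-stage cultures at 5% parasitemia were incubated with 1.5 µCi [3H]-astemizole for 20 h. Erythrocytes were harvested at the trophozoite stage and washed. Hemozoin was extracted by hypotonic lysis and purified by sucrose-cushion ultracentrifugation, then decrystallized in NaOH/SDS and counted by scintillation.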

Data set [21] can be described thus: Drug level in chloroquine-resistant Plasmodium falciparum Dd2 lysate at 1.5 uCi after 20 hrs. The data set is classed as ADME. To be noted: plasmodium falciparum dd2, 20 h. The essentials: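 Duplicate 12 mL ring-synchronized cultures (RPMI 1640, 10% human serum; 5% parasitemia) incubated 20 h with 1.5 µCi tritiated drug. Trophozoite-stage erythrocytes harvested and washed once. Hemozoin released by hypotonic lysis, then pelleted through 1.7 M sucrose/50 mM Tris-HCl pH 8.0 at 200,000 × g for 15 min. Pellet decrystallized in 50 mM NaOH, 2% SDS; radioactivity read by scintillation counting.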

The nature of data set [22]: Drug level in chloroquine-sensitive Plasmodium falciparum Dd2 culture at 1.5 uCi after 20 hrs. The format is ADME. To be noted: plasmodium falciparum dd2, 20 h.
A short description of data set [23]: Drug level in Plasmodium falciparum Dd2 infected erythrocyte lysate at 1.5 uCi after 20 hrs. The data set is classed as ADME, cell-based.
A short description of data set [24]: Drug level in hemozoin of Plasmodium falciparum 3D7 at 1.5 uCi after 20 hrs. The format is ADME. Conditions: plasmodium falciparum 3d7, 20 h. The essentials: as §4

Activity calls are given as the source filed them. No cut-off for these calls is given here. Where only a bound is given, the exact number is not on record here.

Turning to `C=C[C@H]1CN2CC[C@H]1C[C@@H]2[C@@H](O)c1ccnc2ccc(OC)cc12`, in the data set on Heme [1], the result was Active. Also, the inhibition entry in the data set on Heme [2] was “Active”.

`C=C[C@H]1CN2CC[C@H]1C[C@H]2[C@H](O)c1ccnc2ccc(OC)cc12`: the result with Heme [1] was inactive. Besides, the inhibition entry in the data set on Heme [2] is “inactive”.

For `CC1(C)S[C@@H]2[C@H](NC(=O)[C@H](N)c3ccccc3)C(=O)N2[C@H]1C(=O)O`, the outcome with Heme [1] was inactive. Further, the inhibition result with Heme [2] is “inactive”.

For `CCN(CC)CCCC(C)Nc1c2ccc(Cl)cc2nc2ccc(OC)cc12` (stereo unspecified), the result with Heme [1] was Active. Moreover, the inhibition entry in the data set with Heme [2] was “Active”.

On to `CCN(CC)CCCC(C)Nc1ccnc2cc(Cl)ccc12` (stereo unspecified), for which the outcome with Heme [1] (tested as the 3H-labelled form) was inactive. Moreover, in the data set on Plasmodium falciparum [3], the result was Active. In addition, the inhibition result in the data set with Heme [4] (tested as the 3H-labelled form) was “Active”.

In the case of `COc1ccc(CCN(C)CCCC(C#N)(c2ccc(OC)c(OC)c2)C(C)C)cc1OC` (stereo unspecified), the outcome in the data set on Heme [1] was inactive. Besides, the inhibition result in the data set with Heme [2] was “inactive”.

Consider `C[C@@H]1CC[C@H]2[C@@H](C)C(=O)O[C@@H]3O[C@@]4(C)CC[C@@H]1[C@]32OO4`, for which the result in the data set on Heme [1] was inactive. Besides, the inhibition result in the data set with Heme [2] was “inactive”.

For `OC(c1cc(C(F)(F)F)nc2c(C(F)(F)F)cccc12)C1CCCCN1` (stereo unspecified), in the data set with Heme [1], the outcome was inactive. In addition, the inhibition entry in the data set with Heme [2] is “inactive”.

Consider `COc1ccc(CCN2CCC(Nc3nc4ccccc4n3Cc3ccc(F)cc3)CC2)cc1` [ASTEMIZOLE], for which the “inhibition (INH)” value with Plasmodium vinckei [5] was found to be 80%; in the data set with Plasmodium yoelii [11] it was 44%. The result in the data set with Plasmodium vinckei [6], with Plasmodium yoelii [8] and in the data set with Plasmodium falciparum [3] was Active. The result in the data set with Plasmodium yoelii [7] and in the data set with Plasmodium vinckei [10] was inactive. Also, the IC50 in the data set on Plasmodium falciparum [9] turned out to be 227 nM; in the data set on Heme [2] it was 12300 nM; in the data set with Plasmodium falciparum [12], 457 nM; with Plasmodium falciparum [13], 734 nM. Besides, the inhibition result with Heme [4] was “Active”.

In the case of `Oc1ccc(CCN2CCC(Nc3nc4ccccc4n3Cc3ccc(F)cc3)CC2)cc1` [DESMETHEYLASTEMIZOLE], the outcome in the data set with Plasmodium vinckei [14] and in the data set on Plasmodium yoelii [7] was inactive. The IC50 in the data set on Plasmodium falciparum [9] was determined as 117 nM; in the data set with Heme [2], 8130 nM; with Plasmodium falciparum [12], 106 nM; in the data set on Plasmodium falciparum [13], 56.8 nM. For the same molecule, in [15], the bioavailability came to 95%. The “inhibition (INH)” value in the data set on Plasmodium vinckei [16] is reported as “<=81%”; in the data set on Plasmodium yoelii [11] it was 40%. Moreover, the t1/2 in the data set on Plasma came out at 170 h.

Regarding `Fc1ccc(Cn2c(NC3CCNCC3)nc3ccccc32)cc1` [TECASTEMIZOLE], the figures for the IC50 with Plasmodium falciparum [9], with Plasmodium falciparum [12] and with Plasmodium falciparum [13] were 4480 nM, 3590 nM and 2230 nM, respectively.

Regarding `[3H]C([3H])([3H])Oc1ccc(CCN2CCC(Nc3nc4ccccc4n3Cc3ccc(F)cc3)CC2)cc1` [[3H]-ASTEMIZOLE], the Drug uptake in data set [17] was 20.9 cpm/uL; in data set [18] it was 179 cpm/uL; in data set [19], 2105 cpm/uL; in data set [20], 21389 cpm/uL; in data set [21], 2598 cpm/uL; in data set [22], 17.9 cpm/uL. Moreover, the Drug uptake in data set [23] turned out to be 144 cpm/uL; in data set [24], 19656 cpm/uL.

Turning to `[3H]c1nc2c([3H])c(Cl)c([3H])c([3H])c2c(N([3H])C([3H])(C([3H])([3H])[3H])C([3H])([3H])C([3H])([3H])C([3H])([3H])N(C([3H])([3H])C([3H])([3H])[3H])C([3H])([3H])C([3H])([3H])[3H])c1[3H]` (stereo unspecified) [[3H]-CHLOROQUINE], the IC50 in the data set with Heme [2] was 5740 nM.

The values above are taken from ChEMBL document CHEMBL1240313, “A clinical drug library screen identifies astemizole as an antimalarial agent” (Nat Chem Biol, 2006).
